The values below come from ChEMBL document CHEMBL5029151, “Conformationally Constrained Peptides with High Affinity to the Vascular Endothelial Growth Factor” (J Med Chem, 2021).

Data set [1] can be described thus: Binding affinity to VEGF (unknown origin) by microscale thermophoresis assay. Details: species or system Homo sapiens. Put shortly:
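Microscale thermophoresis with fluorescently labeled VEGF-RED (initial concentration 12 nM), read on a Monolith NT.115 Pico. Peptide and VEGF were measured immediately after mixing, with no incubation. KD derived from the thermophoresis signal.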

Data set [2] can be described thus: Inhibition of VEGF-mediated in human HUVEC cell proliferation incubated for 48 hrs by MTT assay. Put shortly: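 HUVECs seeded at 25,000/well in medium with 0.5 ng/mL VEGF165 for 48 h, then starved 24 h without VEGF or FBS. Peptide (4, 20, 100, 500 µM) premixed with 50 ng/mL VEGF165 for 2 h at 37°C, then added to cells for 48 h. MTT read-out as percent of no-peptide control OD, fitted to IC50; mean ± SD, n = 3.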
Background: Tetrazolium dyes change colour on reduction, which living cells bring about.

Data set [3] is described as follows: Stability in porcine vitreous assessed as increase in life time measured at 10 uM after 10 days by UPLC-MS/MS analysis. It counts as ADME, tissue-based, Sus scrofa, Vitreous humor. The settings on record: pig, 240 h, time 10 day. Put shortly:
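Peptide at 10 µM incubated at 37°C in porcine vitreous containing 1% penicillin/streptomycin, one separate tube per time point. Remaining parent peptide quantified by UPLC-MS/MS at each time point.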

Data set [4] is described as follows: Binding affinity to VEGF (unknown origin) incubated for 30 mins by microscale thermophoresis assay. Details: species or system Homo sapiens. An outline of the steps:
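Fluorescently labeled VEGF-RED (initial concentration 12 nM) mixed with peptide and incubated 30 min to reach complex equilibrium before microscale thermophoresis on a Monolith NT.115 Pico. KD obtained from the thermophoresis signal.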
On the technique in general: In MST a laser heats a spot of the sample, and binding alters the fluorescence response.

The next data set has as its system ARPE-19. The experiment in a line: Cytotoxicity against human ARPE-19 cells assessed as cell viability up to 20 uM measured after 5 hrs by MTT assay. The following applies: arpe-19, 5 h. It counts as cell-based. An outline of the steps: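 ARPE-19 cells seeded at 20,000/well and grown overnight, then washed. Exposed 5 h at 37°C, 7% CO2 to peptide at 0.01–100 µM in complete medium. Medium replaced, cells grown a further 24 h. MTT 4 h at 37°C, formazan dissolved in 10% SDS/0.01 M HCl overnight, A570 read. Viability relative to untreated cells; poly-L-lysine-treated cells as control.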

Positions of bridges follow the written chain, without caps; N, C: chain ends. Non-standard residues stand in square brackets, D forms with d. Residues, ends and D or L forms follow the SMILES beside them. Nle = CCCC[C@H](N)C(=O)O; Aib = CC(C)(N)C(=O)O

Broadly, the Kd is the free concentration of one partner at which half of the binding sites on the other are occupied at equilibrium, for simple one-to-one binding. A word on the IC50: it is the concentration that gives 50% inhibition.

Consider `CCCC[C@@H]1NC(=O)[C@H](C(C)C)NC(=O)[C@H](Cc2c[nH]cn2)NC(=O)[C@H]([C@@H](C)CC)NC(=O)[C@H](CC(=O)O)NC(=O)[C@@H](N)CSSC[C@@H](C(=O)N[C@@H](Cc2ccccc2)C(=O)N[C@@H](CCC(=O)O)C(=O)N[C@@H](CCCNC(=N)N)C(=O)N[C@@H](CC(C)C)C(=O)O)NC(=O)[C@H](CCC(=O)O)NC(=O)[C@H](Cc2c[nH]c3ccccc23)NC(=O)[C@H](CCC(=O)O)NC(=O)[C@H](Cc2c[nH]c3ccccc23)NC1=O`, for which the Kd in data set [1] is 9.97 µM. For the same compound, the midpoint of inhibition in data set [2], the IC50, lay at 12 µM.

`CCCC[C@@H]1NC(=O)[C@H](C(C)C)NC(=O)[C@H](Cc2c[nH]cn2)NC(=O)[C@H]([C@@H](C)CC)NC(=O)[C@H](CC(=O)O)NC(=O)[C@@H](NC(=O)[C@H](CC(N)=O)NC(=O)[C@@H](N)C(C)C)CSSC[C@@H](C(=O)N[C@@H](Cc2ccccc2)C(=O)N[C@@H](CCC(=O)O)C(=O)N[C@@H](CCCNC(=N)N)C(=O)N[C@@H](CC(C)C)C(=O)O)NC(=O)[C@H](CCC(=O)O)NC(=O)[C@H](Cc2c[nH]c3ccccc23)NC(=O)[C@H](CCC(=O)O)NC(=O)[C@H](Cc2c[nH]c3ccccc23)NC1=O` showed a dissociation constant Kd in data set [1] of 1.94 µM. The compound further gave an IC50 in data set [2] of 4 µM.

Consider `CCCC[C@@H]1NC(=O)[C@H](C(C)C)NC(=O)[C@H](Cc2c[nH]cn2)NC(=O)[C@H]([C@@H](C)CC)NC(=O)[C@H](CC(=O)O)NC(=O)[C@@H](NC(=O)[C@H](CCCCN)NC(=O)[C@H](CCCCN)NC(=O)C(C)(C)NC(=O)[C@@H](N)CCCCN)CSSC[C@@H](C(=O)N[C@@H](Cc2ccccc2)C(=O)N[C@@H](CCC(=O)O)C(=O)N[C@@H](CCCNC(=N)N)C(=O)N[C@@H](CC(C)C)C(=O)O)NC(=O)[C@H](CCC(=O)O)NC(=O)[C@H](Cc2c[nH]c3ccccc23)NC(=O)[C@H](CCC(=O)O)NC(=O)[C@H](Cc2c[nH]c3ccccc23)NC1=O`, for which, in data set [3], the Stability result is listed as “Stable”. Further, the Kd in data set [1] stood at 0.54 µM; in data set [4], 3 µM. In data set [2], this compound showed an IC50 of 6 µM.

As for `CCCC[C@@H]1NC(=O)[C@H](C(C)C)NC(=O)[C@H](Cc2c[nH]cn2)NC(=O)[C@H]([C@@H](C)CC)NC(=O)[C@H](CC(=O)O)NC(=O)[C@@H](NC(=O)[C@H](CC(N)=O)NC(=O)[C@@H]2CCCN2C(=O)[C@H](CCC(=O)O)NC(=O)[C@@H](N)C(C)C)CSSC[C@@H](C(=O)N[C@@H](Cc2ccccc2)C(=O)N[C@@H](CCC(=O)O)C(=O)N[C@@H](CCCNC(=N)N)C(=O)N[C@@H](CC(C)C)C(=O)O)NC(=O)[C@H](CCC(=O)O)NC(=O)[C@H](Cc2c[nH]c3ccccc23)NC(=O)C(C)(C)NC(=O)[C@H](Cc2c[nH]c3ccccc23)NC1=O` (H-VEPNCDIHV[Nle]W[Aib]WECFERL-OH; disulfide 5-15), the Stability entry in data set [3] is on record as “Unstable”. In addition, the Kd in data set [1] was 0.94 µM; in data set [4], 0.15 µM. This compound also showed an IC50 in data set [2] of 3.5 µM.

`CCCC[C@@H]1NC(=O)[C@H](C(C)C)NC(=O)[C@H](Cc2c[nH]cn2)NC(=O)[C@H]([C@@H](C)CC)NC(=O)[C@H](CC(=O)O)NC(=O)[C@@H](NC(=O)[C@H](CC(N)=O)NC(=O)[C@@H]2CCCN2C(=O)[C@H](CCC(=O)O)NC(=O)[C@@H](N)C(C)C)CSSC[C@@H](C(=O)N[C@@H](Cc2ccccc2)C(=O)N[C@@H](CCC(=O)O)C(=O)N[C@@H](CCCNC(=N)N)C(=O)N[C@@H](CC(C)C)C(=O)O)NC(=O)[C@H](CCC(=O)O)NC(=O)[C@H](Cc2c[nH]c3ccccc23)NC(=O)[C@H](CCC(=O)O)NC(=O)[C@H](Cc2c[nH]c3ccccc23)NC1=O`: the Kd worked out at 3.87 µM in data set [1] and 0.3 µM in data set [4]. Moreover, in data set [2], 20 µM corresponded to half-maximal inhibition (IC50). Further, the Activity entry in the data set with ARPE-19 is listed as “Non-Toxic”.

As for `CCCC[C@@H]1NC(=O)[C@H](C(C)C)NC(=O)[C@H](Cc2c[nH]cn2)NC(=O)[C@H]([C@@H](C)CC)NC(=O)[C@H](CC(=O)O)NC(=O)[C@@H](NC(=O)[C@H](CC(N)=O)NC(=O)[C@@H]2CCCN2C(=O)C(C)(C)NC(=O)[C@@H](N)C(C)C)CSSC[C@@H](C(=O)N[C@@H](Cc2ccccc2)C(=O)N[C@@H](CCC(=O)O)C(=O)N[C@@H](CCCNC(=N)N)C(=O)N[C@@H](CC(C)C)C(=O)O)NC(=O)[C@H](CCC(=O)O)NC(=O)[C@H](Cc2c[nH]c3ccccc23)NC(=O)[C@H](CCC(=O)O)NC(=O)[C@H](Cc2c[nH]c3ccccc23)NC1=O`, the Stability entry in data set [3] is “Stable”. The Kd turned out to be 2.97 µM in data set [1] and 0.004 µM in data set [4]. The compound also came in with an IC50 in data set [2] of 10 µM.

With `CCCC[C@@H]1NC(=O)[C@H](C(C)C)NC(=O)C(C)(C)NC(=O)[C@H]([C@@H](C)CC)NC(=O)[C@H](CC(=O)O)NC(=O)[C@@H](NC(=O)[C@H](CC(N)=O)NC(=O)[C@@H]2CCCN2C(=O)[C@H](CCC(=O)O)NC(=O)[C@@H](N)C(C)C)CSSC[C@@H](C(=O)N[C@@H](Cc2ccccc2)C(=O)N[C@@H](CCC(=O)O)C(=O)N[C@@H](CCCNC(=N)N)C(=O)N[C@@H](CC(C)C)C(=O)O)NC(=O)[C@H](CCC(=O)O)NC(=O)[C@H](Cc2c[nH]c3ccccc23)NC(=O)[C@H](CCC(=O)O)NC(=O)[C@H](Cc2c[nH]c3ccccc23)NC1=O`, the Stability result in data set [3] is reported as “Stable”. In data set [1], this compound registered a Kd of 11.8 µM. The same compound showed an IC50 in data set [2] of 50 µM.
